# According to ChEMBL document CHEMBL1129957, “Synthesis, antiproliferative and antiviral activity of imidazo[4,5-d]isothiazole nucleosides as 5:5 fused analogs of nebularine and 6-methylpurine ribonucleoside” (J Med Chem, 1997):
# Tests used:
# Human betaherpesvirus 5 = assay: Antiviral activity against human cytomegalovirus (HCMV) in plaque reduction assay; assay type: functional, organism-based
# In short: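 HFF cells infected with roughly 100 pfu HCMV Towne per cm2; after adsorption, drug in growth medium at four to eight concentrations in duplicate wells; 7 days at 37 °C, crystal violet staining, microscopic plaque counts as percent reduction versus no-drug control. IC50 by regression on log concentration; average of duplicate experiments.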
# HFF = assay: Inhibition against human foreskin fibroblast (HFF) in a visual assay at time of plaque enumeration; assay type: functional, cell-based
# In short: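 Stationary uninfected HFF cells, grown in MEM with 10% fetal bovine serum, inspected microscopically for cytotoxicity, scored visually when plaques were counted in the HCMV plaque assay.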
# Human alphaherpesvirus 1 = assay: Antiviral activity against herpes simplex virus type 1 (HSV-1) by ELISA test; assay type: functional, organism-based
# In short: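 BSC-1 cells (10 000/well) in MEM(E) plus 10% calf serum, incubated overnight at 37 °C, then drug in quadruplicate plus HSV-1 KOS at 100 pfu/well; 3 days at 37 °C; HRP-conjugated rabbit anti-HSV-1 antibody, TMB substrate, absorbance at 450 and 570 nm. Percent reduction versus virus-only control; IC50 by regression on log concentration.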
# L1210 = assay: Antiproliferative activity against murine L1210 cells; assay type: functional, cell-based; details: Mus musculus
# In short: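 Murine L1210 leukemia cells in Fischer's medium with 10% heat-inactivated horse serum; cells counted at 0, 24, 48, 72, 96 h with compound; growth rate from slope of semilog cell number vs time, as percent of control (doubling time 12 h). IC50 = concentration halving growth rate; average of two or three experiments.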
# KB = assay: Antiproliferative activity against KB cell; assay type: functional, cell-based; details: Homo sapiens
# In short: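 KB cells seeded at 3000-5000/well, compound added after overnight culture at 37 °C in quadruplicate at six to eight concentrations; 48 h incubation (about two population doublings) in CO2 incubator; ethanol fixation, 0.1% crystal violet stain, eluted dye read at 570 nm. IC50 from linear regression of percent inhibition against log concentration.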
Compound,IC50 (Human betaherpesvirus 5) [µM],IC50 (HFF) [µM],IC50 (Human alphaherpesvirus 1) [µM],IC50 (L1210) [µM],IC50 (KB) [µM]
Cc1nsc2c1nc(SCc1ccccc1)n2[C@H]1C[C@H](O)[C@@H](CO)O1,> 100,> 100,> 100,> 100,> 100
CSc1nc2c(C)nsc2n1[C@H]1C[C@H](O)[C@@H](CO)O1,> 100,> 100,> 100,> 100,> 100
Cc1nsc2[nH]cnc12,32,32,45,17,20
OC[C@H]1OC(n2c(SCc3ccccc3)nc3cnsc32)[C@@H](O)[C@@H]1O (stereo not given in full),> 100,> 100,> 100,> 100,> 100
CSc1nc2sncc2n1[C@@H]1O[C@H](CO)[C@@H](O)[C@@H]1O,32,21,25,11,15
CSc1nc2c(C)nsc2n1[C@@H]1O[C@H](CO)[C@@H](O)[C@H]1O,> 100,> 100,> 100,> 100,> 100
c1ccc(CSc2nc3cnsc3[nH]2)cc1,21,14,15,0.3,0.2
OC[C@H]1O[C@@H](n2c(SCc3ccccc3)nc3cnsc32)C[C@@H]1O,> 100,> 100,> 100,8,> 100
CSc1nc2snc(C)c2n1[C@H]1C[C@H](O)[C@@H](CO)O1,32,32,60,33,30
OC[C@H]1OC(n2c(SCc3ccccc3)nc3sncc32)[C@@H](O)[C@@H]1O (stereo not given in full),3.2,2.1,> 100,1.5,3
Cc1nsc2ncn([C@H]3C[C@H](O)[C@@H](CO)O3)c12,> 100,> 100,> 100,78,> 100
CSc1nc2cnsc2n1[C@@H]1O[C@H](CO)[C@@H](O)[C@H]1O,> 100,> 100,> 100,> 100,> 100
Cc1nsc2c1nc(SCc1ccccc1)n2[C@@H]1O[C@H](CO)[C@@H](O)[C@H]1O,> 100,> 100,> 100,> 100,> 100
CSc1nc2sncc2n1[C@@H]1O[C@H](CO)[C@@H](O)[C@H]1O,32,21,20,8.6,15
CSc1nc2cnsc2n1[C@H]1C[C@H](O)[C@@H](CO)O1,> 100,> 100,> 100,> 100,> 100
OC[C@H]1O[C@@H](n2c(SCc3ccccc3)nc3sncc32)C[C@@H]1O,3.2,2.1,15,2.2,3
CSc1nc2c(C)nsc2n1[C@@H]1O[C@H](CO)[C@@H](O)[C@@H]1O,> 100,> 100,> 100,> 100,> 100
CSc1nc2cnsc2n1[C@@H]1O[C@H](CO)[C@@H](O)[C@@H]1O,> 100,> 100,100,> 100,> 100
Cc1nsc2ncn(C3O[C@H](CO)[C@@H](O)[C@H]3O)c12 (stereo not given in full),32,32,70,100,> 100
Cc1nsc2[nH]c(SCc3ccccc3)nc12,21,10,45,7,9
CSc1nc2sncc2n1[C@H]1C[C@H](O)[C@@H](CO)O1,22,15,10,20,6
CSc1nc2c(C)nsc2[nH]1,18,26,60,13,60
Cc1nsc2c1ncn2[C@H]1C[C@H](O)[C@@H](CO)O1,> 100,> 100,> 100,> 100,> 100
Cc1nsc2c1nc(SCc1ccccc1)n2[C@@H]1O[C@H](CO)[C@@H](O)[C@@H]1O,> 100,> 100,> 100,> 100,> 100
Cc1nsc2c1ncn2[C@@H]1O[C@H](CO)[C@@H](O)[C@@H]1O,> 100,> 100,> 100,> 100,> 100
Cc1nsc2c1ncn2[C@@H]1O[C@H](CO)[C@@H](O)[C@H]1O,> 100,150,> 100,10,90
CSc1nc2cnsc2[nH]1,32,32,45,7,15
